Measured values from ChEMBL document CHEMBL2046427, “Nonhematotoxic naphthalene diimide modified by polyamine: synthesis and biological evaluation” (J Med Chem, 2012).
Active and inactive are the calls of the source. The calls are words filed in the database; no cut-off is given here.

How the values were obtained:
HepG2 [1] = test: Cytotoxicity against human HepG2 cells after 48 hrs by MTT assay; format: functional, cell-based; conditions: HepG2, 48 h
How it was run: (§1)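 MTT conversion assay at 37 °C, 5% CO₂. […] Inhibition relative to untreated cells as 100%; IC50 by linear regression, mean of three independent experiments.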

MDA-MB-231 = test: Cytotoxicity against human MDA-MB-231 cells after 48 hrs by MTT assay; format: functional, cell-based; conditions: MDA-MB-231, 48 h; how it was run: as §1
HCT-116 = test: Cytotoxicity against human HCT116 cells after 48 hrs by MTT assay; format: functional, cell-based; conditions: HCT-116, 48 h; how it was run: as §1
HepG2 [2] = test: Cytotoxicity against human HepG2 cells assessed as cell nuclear shrinkage after 48 hrs by Hoechst 33342-based fluorescence-based high-content screening assay; format: functional
How it was run: (§2)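 HepG2 seeded 5 × 10³/well; after 12 h treated at 1, 5, 10, 15 and 30 μM for 48 h. Multiparameter cytotoxicity kit staining imaged by high-content screening: Hoechst 33342 for nuclear morphology, permeability dye (green nuclei) for membrane integrity, mitochondrial potential dye, and a weak-base dye for lysosomal mass/pH.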

HepG2 [3] = test: Cytotoxicity against human HepG2 cells assessed as mitochondrial permeability augmentation after 48 hrs by fluorescence-based high-content screening assay; format: functional, cell-based; how it was run: as §2
HepG2 [4] = test: Cytotoxicity against human HepG2 cells assessed as decrease in mitochondrial membrane potential after 48 hrs by fluorescence-based high-content screening assay; format: functional, cell-based; how it was run: as §2
HepG2 [5] = test: Cytotoxicity against human HepG2 cells assessed as acruement in lysosomal mass/pH after 48 hrs by fluorescence-based high-content screening assay; format: functional, cell-based; how it was run: as §2
HepG2 [6] = test: Cytotoxicity in human HepG2 cells assessed as loss of cell membrane integrity at 10 uM after 48 hrs by fluorescence-based high-content screening assay; format: functional
HepG2 [7] = test: Cytotoxicity in human HepG2 cells assessed as gain in lysosomal mass/pH at 10 uM after 48 hrs by fluorescence-based high-content screening assay; format: functional, cell-based
HepG2 [8] = test: Cytotoxicity in human HepG2 cells assessed as mitochondrial membrane damage at 10 uM after 48 hrs by fluorescence-based high-content screening assay; format: functional, cell-based
HepG2 [9] = test: Cytotoxicity in human HepG2 cells assessed as decrease in mitochondrial membrane potential at 10 uM after 48 hrs by fluorescence-based high-content screening assay; format: functional, cell-based
HepG2 [10] = test: Induction of apoptosis in human HepG2 cells assessed as phosphatidylserine externalisation at 10 uM after 48 hrs by annexinV/FITC-based high-content screening assay; format: functional, cell-based
How it was run: (§3)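 HepG2 in 24-well plates treated at 10 μM for 48 h, harvested and stained with annexin V–FITC/propidium iodide kit or cleaved caspase 3 indirect immunofluorescence. Imaging by high-content screening with target-activation analysis; comparison against control.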

HepG2 [11] = test: Induction of apoptosis in human HepG2 cells assessed as caspase 3 activation at 10 uM after 48 hrs by indirect immunofluorescence method; format: functional, cell-based; how it was run: as §3
HepG2 [12] = test: Induction of apoptosis in human HepG2 cells assessed as reactive oxygen species generation at 10 uM after 48 hrs by […]-based staining; format: functional, cell-based
How it was run: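 HepG2 given 10 μM for 48 h; intracellular ROS by DCFH-DA staining imaged by high-content screening, compared with untreated control.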

H22 [13] = test: Antitumor activity against mouse H22 cells xenografted in Kunming mouse assessed as tumor growth inhibition at 0.2 mg/kg, iv administered on day 8 post-tumor injection for 7 days measured on day 16 relative to vehicle treated control; format: functional; conditions: read-out: GI
How it was run: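 Male Kunming mice, 5 weeks, 18−22 g, injected sc with 2 × 10⁶ H22 cells. From day 8, randomized groups got caudal vein injection (0.2 or 5 mg/kg, or physiologic saline) for 7 consecutive days. On day 16 tumours excised and weighed; inhibitory rate (%) = [(A − B)/A] × 100 using mean tumour weights of control (A) and treated (B). Tumours formalin-fixed, H&E-stained.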

H22 [14] = test: Antitumor activity against mouse H22 cells xenografted in Kunming mouse assessed as decrease in cell survival at 0.2 mg/kg, iv administered on day 8 post-tumor injection for 7 days measured on day 16 by hematoxylin and eosin staining relative to vehicle treated control; format: functional, organism-based; parameters: dose 0.2 mg/kg
H22 [15] = test: Antitumor activity against mouse H22 cells xenografted in Kunming mouse assessed as median survival time at 0.2 […], iv administered 24 hrs post-tumor injection for 7 days (reference value: 12.7 +/- 2.5 days); format: functional
How it was run: (§4)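 Kunming mice bearing H22 cells; iv (caudal vein) dosing or physiologic saline control started 24 h after inoculation and given for 7 consecutive days. Median survival time recorded per group; activity judged as increase in lifespan versus saline control.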

H22 [16] = test: Antitumor activity against mouse H22 cells xenografted in Kunming mouse assessed as median survival time at 0.2 […], iv administered 24 hrs post-tumor injection for 7 days relative to vehicle treated control; format: functional; how it was run: as §4
H22 [17] = test: Antimetastatic activity against mouse H22 cells xenografted in Kunming mouse assessed as decrease in lung tumor burden at 0.2 mg/kg, iv administered on day 11 post-tumor injection for 7 days measured on day 18 relative to vehicle treated control; format: functional, organism-based; parameters: dose 0.2 mg/kg
H22 [18] = test: Antimetastatic activity against mouse H22 cells xenografted in Kunming mouse assessed as decrease in lung metastasis focuses at 0.2 mg/kg, iv administered on day 11 post-tumor injection for 7 days measured on day 18 relative to vehicle treated control; format: functional, organism-based; parameters: dose 0.2 mg/kg
H22 [19] = test: Antimetastatic activity against mouse H22 cells xenografted in Kunming mouse assessed as tumor weight at 0.2 mg/kg, iv administered on day 11 post-tumor injection for 7 days measured on day 18 (reference value: 0.34 +/- 0.15 g); format: functional
Mus musculus [20] = test: Toxicity in mouse H22 cells bearing Kunming mouse assessed as weight loss at 0.2 mg/kg, iv administered for 7 days measured on day 8 relative to vehicle treated control; format: organism-based; parameters: dose 0.2 mg/kg, route intravenous; conditions: in vivo, 168 h
How it was run: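 Body weight tracked during 7 consecutive days of daily iv dosing in tumour-bearing Kunming mice, with saline controls; animals killed on day 8.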

Mus musculus [21] = test: Toxicity in mouse H22 cells bearing Kunming mouse assessed as decrease in platelet number at 0.2 mg/kg, iv administered for 7 days measured on day 8 relative to vehicle treated control; format: organism-based; parameters: dose 0.2 mg/kg, route intravenous; conditions: in vivo, 168 h
How it was run: (§5)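 Tumour-bearing Kunming mice (10/group) dosed iv daily for 7 days, then killed on day 8. Blood and bone marrow counted on a Coulter counter for platelets, RBC, WBC and marrow cells. Spleen and thymus weighed; organ index (%) = (organ weight/body weight) × 100. Mean ± SD; Student's t test or ANOVA with q test versus saline.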

Mus musculus [22] = test: Toxicity in mouse H22 cells bearing Kunming mouse assessed as decrease in red blood cells number at 0.2 mg/kg, iv administered for 7 days measured on day 8 relative to vehicle treated control; format: organism-based; parameters: dose 0.2 mg/kg, route intravenous; conditions: in vivo, 168 h; how it was run: as §5
Mus musculus [23] = test: Toxicity in mouse H22 cells bearing Kunming mouse assessed as decrease in white blood cells number at 0.2 mg/kg, iv administered for 7 days measured on day 8 relative to vehicle treated control; format: organism-based; parameters: dose 0.2 mg/kg, route intravenous; conditions: in vivo, 168 h; how it was run: as §5
Mus musculus [24] = test: Hematotoxicity in mouse H22 cells bearing Kunming mouse assessed as decrease in bone marrow cell numbers at 0.2 mg/kg, iv administered for 7 days measured on day 8 relative to vehicle treated control; format: organism-based; parameters: dose 0.2 mg/kg, route intravenous; conditions: in vivo, 168 h; how it was run: as §5
Mus musculus [25] = test: Toxicity in mouse H22 cells bearing Kunming mouse assessed as change in spleen index number at 0.2 mg/kg, iv administered for 7 days measured on day 8 relative to vehicle treated control; format: organism-based; parameters: dose 0.2 mg/kg, route intravenous; conditions: in vivo, 168 h; how it was run: as §5
Mus musculus [26] = test: Toxicity in mouse H22 cells bearing Kunming mouse assessed as change in thymus index number at 0.2 mg/kg, iv administered for 7 days measured on day 8 relative to vehicle treated control; format: organism-based; parameters: dose 0.2 mg/kg, route intravenous; conditions: in vivo, 168 h; how it was run: as §5
Mus musculus [27] = test: Toxicity in mouse H22 cells bearing Kunming mouse assessed pathological changes in spleen at 0.2 mg/kg, iv administered for 7 days measured on day 8 by hematoxylin and eosin staining relative to vehicle treated control; format: organism-based; parameters: dose 0.2 mg/kg, route intravenous; conditions: in vivo, 168 h
Mus musculus [28] = test: Toxicity in mouse H22 cells bearing Kunming mouse assessed pathological changes in heart at 0.2 mg/kg, iv administered for 7 days measured on day 8 by hematoxylin and eosin staining relative to vehicle treated control; format: organism-based; parameters: dose 0.2 mg/kg, route intravenous; conditions: in vivo, 168 h
Mus musculus [29] = test: Toxicity in mouse H22 cells bearing Kunming mouse assessed pathological changes in liver at 0.2 mg/kg, iv administered for 7 days measured on day 8 by hematoxylin and eosin staining relative to vehicle treated control; format: organism-based; parameters: dose 0.2 mg/kg, route intravenous; conditions: in vivo, 168 h
Mus musculus [30] = test: Toxicity in mouse H22 cells bearing Kunming mouse assessed pathological changes in lung at 0.2 mg/kg, iv administered for 7 days measured on day 8 by hematoxylin and eosin staining relative to vehicle treated control; format: organism-based; parameters: dose 0.2 mg/kg, route intravenous; conditions: in vivo, 168 h
Mus musculus [31] = test: Toxicity in mouse H22 cells bearing Kunming mouse assessed pathological changes in kidney at 0.2 mg/kg, iv administered for 7 days measured on day 8 by hematoxylin and eosin staining relative to vehicle treated control; format: organism-based; parameters: dose 0.2 mg/kg, route intravenous; conditions: in vivo, 168 h
Mus musculus [32] = test: Toxicity in mouse H22 cells bearing Kunming mouse assessed pathological changes in brain at 0.2 mg/kg, iv administered for 7 days measured on day 8 by hematoxylin and eosin staining relative to vehicle treated control; format: organism-based; parameters: dose 0.2 mg/kg, route intravenous; conditions: in vivo, 168 h

`Cl.NCCCNCCCCNCCCN1C(=O)c2ccc3c4c(ccc(c24)C1=O)C(=O)N(CCCNCCCCNCCCN)C3=O` showed an IC50 (HepG2 [1]) of 1.22 µM, an IC50 (MDA-MB-231) of 0.45 µM and an IC50 (HCT-116) of 0.13 µM. For the same molecule, the Activity (HepG2 [2]) was “Dose-dependent effect”, the Activity (HepG2 [3]) was “Dose-dependent effect” and the Activity (HepG2 [4]) was “Dose-dependent effect”. For the same molecule, the Activity (HepG2 [5]) was “Dose-dependent effect”, the Activity (HepG2 [6]) was “Active” and the Activity (HepG2 [7]) was “Active”. The Activity (HepG2 [8]) was “Active”, the Activity (HepG2 [9]) was “Active” and the Activity (HepG2 [10]) was “Active”. For the same molecule, the Activity (HepG2 [11]) was “Active”, the Activity (HepG2 [12]) was “Active” and the inhibition in vivo at 0.2 mg/kg (H22 [13]) was 51.8%. The Activity (H22 [14]) was “Active”, the MST (H22 [15]) was 29.8 days and the Ratio (H22 [16]) was 2.3. The Activity (H22 [17]) was “Active”, the Activity (H22 [18]) was “Active” and the Activity (H22 [19]) was 0.17 g. The Activity (Mus musculus [20]) was “Non-toxic”, the Activity (Mus musculus [21]) was “Non-toxic” and the Activity (Mus musculus [22]) was “Non-toxic”. The Activity (Mus musculus [23]) was “Non-toxic”, the Activity (Mus musculus [24]) was “Non-toxic” and the Activity (Mus musculus [25]) was “Non-toxic”. The Activity (Mus musculus [26]) was “Non-toxic”, the Activity (Mus musculus [27]) was “Non-toxic” and the Activity (Mus musculus [28]) was “Non-toxic”. For the same molecule, the Activity (Mus musculus [29]) was “Non-toxic”, the Activity (Mus musculus [30]) was “Non-toxic” and the Activity (Mus musculus [31]) was “Non-toxic”. The Activity (Mus musculus [32]) was “Non-toxic”.
